Laboratory results: ChEMBL document CHEMBL1773052, “3-Trifluoromethylquinoxaline N,N'-dioxides as anti-trypanosomatid agents. Identification of optimal anti-T. cruzi agents and mechanism of action studies” (J Med Chem, 2011)
Activity calls are given as the source filed them. No cut-off for these calls is given here.

Assays:
Trypanosoma cruzi [1] = assay: Antitrypanosomal activity against Trypanosoma cruzi CL Brener clone epimastigotes assessed as cell death after 2 days by MTT assay; format: functional; conditions: 48 h, read-out: ID50 (the source's name)
In short: (§1)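 Parasites in exponential growth, in BHI-tryptose + 5% FBS for T. cruzi or RPMI + 5% FBS for L. braziliensis, 28 °C, 24-well plates. Compounds in DMSO; miltefosine in ethanol. 2-day exposure, two PBS-glucose (5.5 mM) washes, then MTT 0.4 mg/mL for 4 h at 28 °C. SDS-isopropanol lysis, OD read. Triplicates, six growth controls.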

Trypanosoma cruzi [2] = assay: Antitrypanosomal activity against Trypanosoma cruzi CL Brener clone infected in BALB/c mouse assessed as increase of mouse survival days at 10 mg/kg/day, po relative to control; format: functional
Trypanosoma cruzi [3] = assay: Antitrypanosomal activity against Trypanosoma cruzi CL Brener clone epimastigotes assessed as cell death at 25 uM after 2 days by MTT assay relative to control; format: functional
In short: (§2)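 Epimastigotes of each strain taken in exponential growth in BHI-tryptose with 5% FBS, 1 mL per well. Compounds added from DMSO and kept 2 days at 28 °C. Cells washed twice and resuspended in PBS-glucose (5.5 mM), then given 0.4 mg/mL MTT for 4 h at 28 °C. Lysis in SDS-isopropanol, OD read. Triplicate wells, six growth controls. PCyt taken against control, corrected for medium-only wells.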

Trypanosoma cruzi [4] = assay: Antitrypanosomal activity against Trypanosoma cruzi CL Brener clone infected in Swiss albino mouse assessed as increase of mouse survival days at 50 mg/kg/day, po relative to control; format: functional
Trypanosoma cruzi [5] = assay: Antitrypanosomal activity against Trypanosoma cruzi CL Brener clone trypomastigotes in parasite infected BALB/c mouse blood assessed as parasite lysis at 250 ug/ml after 24 hrs relative to control; format: functional
In short: (§3)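 Blood from BALB/c mice 7 days post-infection, taken by cardiac puncture into 3.8% sodium citrate (7:3). Compounds dissolved in DMSO, diluted in PBS to 100 or 250 μg/mL. 10 μL mixed with 100 μL infected blood (~10⁶ parasites/mL), in triplicate. Shaken 10 min at RT, held 4 °C for 24 h. Parasites counted by microscopy; gentian violet 250 μg/mL as standard.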

Trypanosoma cruzi [6] = assay: Antitrypanosomal activity against Trypanosoma cruzi CL Brener clone trypomastigotes in parasite infected BALB/c mouse blood assessed as parasite lysis at 100 ug/ml after 24 hrs relative to control; format: functional; in short: as §3
Trypanosoma cruzi [7] = assay: Antitrypanosomal activity against Trypanosoma cruzi Y infected in Swiss albino mouse assessed as increase of mouse survival days at 30 mg/kg/day, po relative to control; format: functional
Trypanosoma cruzi [8] = assay: Antitrypanosomal activity against Trypanosoma cruzi Colombiana epimastigotes assessed as cell death at 25 uM after 2 days by MTT assay relative to control; format: functional; in short: as §2
[9] = Cytotoxicity against mouse J774 cells; format: cell-based; conditions: read-out: ID50 (the source's name)
Leishmania braziliensis = assay: Antileishmanial activity against Leishmania braziliensis MHOM/BR/00/LTB300 promastigotes assessed as cell death after 2 days by MTT assay; format: functional; conditions: MHOM/BR/00/LTB300, 48 h, read-out: ID50 (the source's name); in short: as §1
Trypanosoma cruzi [10] = assay: Antitrypanosomal activity against Trypanosoma cruzi Y epimastigotes assessed as cell death after 2 days by MTT assay; format: functional; conditions: 48 h, read-out: ID50 (the source's name); in short: as §1
Salmonella typhimurium [11] = assay: Mutagenic activity in Salmonella Typhimurium TA98 assessed as number of revertants at 0.005 to 15 ug/plate by Ames test in presence of S9 fraction; format: toxicity, organism-based; conditions: salmonella enterica subsp. enterica serovar typhimurium
In short: (§4)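 Direct plate incubation with S. typhimurium TA98 on minimal glucose agar. Toxicity to the strain tested first; doses run in triplicate from DMSO solutions, DMSO as negative control. Metabolic activation with 500 μL Aroclor-treated mouse liver S9. Positive controls: 4-nitro-o-phenylenediamine 20.0 μg/plate without S9; 2-aminofluorene 10.0 μg/plate with S9. Revertants counted manually; mutagenic if ≥2-fold the negative control at two consecutive doses.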

[12] = Selectivity index, ratio of ID50 for mouse J774 cells to ID50 for Trypanosoma cruzi Tulahuen 2 epimastigotes; format: toxicity, cell-based; conditions: J774 cells versus Trypanosoma cruzi Tulahuen 2 epimastigotes, read-out: Selectivity Index
Trypanosoma cruzi [13] = assay: Antitrypanosomal activity against Trypanosoma cruzi Tulahuen 2 epimastigotes assessed as growth inhibition at 25 uM after 5 days relative to control; format: functional; conditions: Tulahuen 2, 120 h, read-out: GI
In short: (§5)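 Epimastigotes grown axenically at 28 °C in BHI-tryptose + 5% FBS; a 10-day stationary culture was inoculated to 1 × 10⁶ cells/mL. Drug added from DMSO stock, final DMSO ≤0.4%, vehicle control. A600 read daily. PGI on day 5 corrects for day-0 absorbance, relative to control. […] Three independent experiments.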

Trypanosoma cruzi [14] = assay: Antitrypanosomal activity against Trypanosoma cruzi CL Brener clone infected in BALB/c mouse assessed as reduction of parasitemia level at 10 mg/kg/day, po by ELISA; format: functional, organism-based
In short: (§6)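 Male BALB/c or Swiss albino mice, 30 days old, SPF, infected ip with 10³ blood trypomastigotes (CL Brener or Y). Oral dosing in PBS for 10 days. Controls: 10 mice on PBS; treated groups of 8. Tail-vein parasitemia weekly for 60 days, mortality recorded. Anti-T. cruzi antibodies measured by ELISA, run twice, at 30 and 60 or 90 days post-infection.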

Trypanosoma cruzi [15] = assay: Antitrypanosomal activity against Trypanosoma cruzi CL Brener clone infected in Swiss albino mouse assessed as reduction of parasitemia level at 10 mg/kg/day, po after 55 days by ELISA; format: functional, organism-based; conditions: in the assay text read “after 53 days” for “after 55 days”; in short: as §6
Trypanosoma cruzi [16] = assay: Antitrypanosomal activity against Trypanosoma cruzi Y epimastigotes assessed as cell death at 25 uM after 2 days by MTT assay relative to control; format: functional; in short: as §2
Trypanosoma cruzi [17] = assay: Antitrypanosomal activity against Trypanosoma cruzi Y infected in Swiss albino mouse assessed as increase of mouse survival days at 10 mg/kg/day, po relative to control; format: functional
Trypanosoma cruzi [18] = assay: Antitrypanosomal activity against Trypanosoma cruzi Tulahuen 2 epimastigotes assessed as growth inhibition after 5 days; format: functional; conditions: Tulahuen 2, 120 h, read-out: ID50; in short: as §5
Trypanosoma cruzi [19] = assay: Antitrypanosomal activity against Trypanosoma cruzi CL Brener clone infected in Swiss albino mouse assessed as increase of mouse survival days at 10 mg/kg/day, po relative to control; format: functional
Trypanosoma cruzi [20] = assay: Antitrypanosomal activity against Trypanosoma cruzi Y infected in Swiss albino mouse assessed as reduction of microbial antibody level at 10 to 30 mg/kg/day, po by Wilconxon test; format: functional, organism-based; in short: as §6
Trypanosoma cruzi [21] = assay: Inhibition of mitochondrial dehydrogenase activity in Trypanosoma cruzi Y epimastigotes at 20 uM up to 120 mins by MTT assay
In short: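 Y-strain epimastigotes, 10⁶ per well in 500 μL medium, treated with 20 μM compound at 28 °C, untreated wells as time-matched controls. At each time point cells counted, then MTT (50 μL of 5 mg/mL in PBS) added for 4 h. Stopped with acidic isopropanol, A570 read. Activity given as percent of untreated control.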

Trypanosoma cruzi [22] = assay: Antitrypanosomal activity against Trypanosoma cruzi Y infected in Swiss albino mouse assessed as reduction of parasitemia level at 10 to 30 mg/kg/day, po by ELISA; format: functional, organism-based; in short: as §6
Salmonella typhimurium [23] = assay: Mutagenic activity in Salmonella Typhimurium TA98 assessed as number of revertants at 0.005 to 15 ug/plate by Ames test in absence of S9 fraction; format: toxicity, organism-based; conditions: salmonella enterica subsp. enterica serovar typhimurium; in short: as §4
Trypanosoma cruzi [24] = assay: Antitrypanosomal activity against Trypanosoma cruzi CL Brener clone infected in BALB/c mouse assessed as reduction of microbial antibody level at 50 mg/kg/day, po after 90 days by Wilconxon test; format: functional, organism-based; in short: as §6
Trypanosoma cruzi [25] = assay: Antitrypanosomal activity against Trypanosoma cruzi Y infected in Swiss albino mouse assessed as reduction of microbial antibody level at 50 mg/kg/day, po by Wilconxon test; format: functional, organism-based; in short: as §6
Trypanosoma cruzi [26] = assay: Antitrypanosomal activity against Trypanosoma cruzi CL Brener clone infected in BALB/c mouse assessed as increase of mouse survival days at 50 mg/kg/day, po relative to control; format: functional
Trypanosoma cruzi [27] = assay: Antitrypanosomal activity against Trypanosoma cruzi Y infected in Swiss albino mouse assessed as increase of mouse survival days at 50 mg/kg/day, po relative to control; format: functional

In the case of `O=C(c1ccccc1)c1c(C(F)(F)F)[n+]([O-])c2cc(F)c(F)cc2[n+]1[O-]`, the IC50 (Trypanosoma cruzi [1]) is reported as 1100 nM, the survival at 10 mg/kg/day (Trypanosoma cruzi [2]) is reported as 100% and the Activity (Trypanosoma cruzi [3]) is reported as 96%. It also gave a survival at 50 mg/kg/day (Trypanosoma cruzi [4]) of 100%, an Activity (Trypanosoma cruzi [5]) of 84% and an Activity (Trypanosoma cruzi [6]) of 63%. For the same compound, the survival at 30 mg/kg/day (Trypanosoma cruzi [7]) was 87.5%, the Activity (Trypanosoma cruzi [8]) was 100% and the CC50 [9] was 8000 nM. The IC50 (Leishmania braziliensis) was 1300 nM, the IC50 (Trypanosoma cruzi [10]) was 1800 nM and the Activity (Salmonella typhimurium [11]) was “Non-toxic”. The selectivity ratio [12] was 11.4, the inhibition of growth at 25 µM (Trypanosoma cruzi [13]) was 100% and the Activity (Trypanosoma cruzi [14]) was “Active”. For the same compound, the Activity (Trypanosoma cruzi [15]) was “Active”, the Activity (Trypanosoma cruzi [16]) was 100% and the survival at 10 mg/kg/day (Trypanosoma cruzi [17]) was 100%. For the same compound, the IC50 (Trypanosoma cruzi [18]) was 700 nM, the survival at 10 mg/kg/day (Trypanosoma cruzi [19]) was 100% and the Activity (Trypanosoma cruzi [20]) was “Active”. The inhibition (Trypanosoma cruzi [21]) was “Active”, the Activity (Trypanosoma cruzi [22]) was “Active” and the Activity (Salmonella typhimurium [23]) was “Non-toxic”.

With `O=C(Cn1ccnc1[N+](=O)[O-])NCc1ccccc1` [BENZNIDAZOLE] the Activity (Trypanosoma cruzi [24]) was “inactive”, the Activity (Trypanosoma cruzi [25]) was “Active” and the survival at 50 mg/kg/day (Trypanosoma cruzi [4]) was 100%. The survival at 50 mg/kg/day (Trypanosoma cruzi [26]) was 75% and the survival at 50 mg/kg/day (Trypanosoma cruzi [27]) was 87.5%.
